Assay results reported in PMC6240402 (The Journal of allergy and clinical immunology, 2018).
“Also recorded” adds a separate entry of the source. Each block holds one molecule with its values, some of them ahead of it.

Assays:
sputum eosinophils / AHR = conditions: clinical trial; cited from earlier work
[1] = biological target: T1, CCR3 (human blood eosinophils) (Homo sapiens, UniProt P51677); assay: CCR3 surface expression in human blood eosinophils, prolonged exposure; assay type: cell-based
T1 sequence (P51677 1-355): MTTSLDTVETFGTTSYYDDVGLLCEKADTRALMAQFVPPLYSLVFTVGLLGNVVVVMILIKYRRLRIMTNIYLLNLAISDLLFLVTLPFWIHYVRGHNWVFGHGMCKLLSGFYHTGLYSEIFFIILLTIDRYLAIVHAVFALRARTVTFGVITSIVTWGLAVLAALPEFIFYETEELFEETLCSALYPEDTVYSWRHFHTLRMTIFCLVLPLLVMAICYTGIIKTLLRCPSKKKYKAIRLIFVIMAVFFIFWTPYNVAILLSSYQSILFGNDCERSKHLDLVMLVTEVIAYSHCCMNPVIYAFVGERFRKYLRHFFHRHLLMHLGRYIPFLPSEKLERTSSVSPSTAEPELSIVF
How it was run: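 Eosinophils came from blood of mild allergic asthmatic donors, separated on a Ficoll-Paque gradient and then negatively selected. Cells got vehicle or 1 μM inhibitor, with or without CCL11 (12 nM), for 24, 48 or 72 h, refreshed daily with medium plus inhibitor. After blocking with 10% heat-inactivated human AB serum, cells were stained with PE anti-CCR3 (clone 5E8) or isotype control and read by flow cytometry. Surface CCR3 is given as % of vehicle: mean ± SEM, n=3, triplicate.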

CCR3 [2] = biological target: T2, CCR3 (Homo sapiens, UniProt P51677); assay: CCR3 surface expression/internalization in AML14.3D10-CCR3 cells; assay type: cell-based
T2 sequence (P51677 1-355): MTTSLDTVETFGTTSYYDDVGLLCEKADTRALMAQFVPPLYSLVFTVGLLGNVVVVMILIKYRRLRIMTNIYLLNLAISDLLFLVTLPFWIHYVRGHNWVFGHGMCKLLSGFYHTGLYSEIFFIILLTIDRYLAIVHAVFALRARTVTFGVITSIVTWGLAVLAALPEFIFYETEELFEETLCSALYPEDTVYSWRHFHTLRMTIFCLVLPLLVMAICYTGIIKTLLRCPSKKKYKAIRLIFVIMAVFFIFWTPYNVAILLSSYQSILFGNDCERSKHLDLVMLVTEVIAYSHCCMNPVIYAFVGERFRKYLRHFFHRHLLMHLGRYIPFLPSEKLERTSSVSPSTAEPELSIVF
How it was run: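 CCR3-transfected, eosinophil-differentiated AML14.3D10 cells were exposed for 30 min to vehicle, test peptide (0.01–10 μM) or comparator antagonists (1 μM), each with or without CCL11 (12 nM). Longer exposures ran 24–72 h at 1 μM, with daily medium/inhibitor renewal. Cells were blocked with 10% heat-inactivated human AB serum, stained with PE anti-CCR3 (5E8) or isotype, and analysed by flow cytometry. Values are mean ± SEM, n=3, in triplicate.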

lung eosinophils = conditions: subcutaneous 100 mg/kg, resuspended with Tween-80; cited from earlier work
[3] = system: CCR3 (AML14.3D10-CCR3 cells); assay type: cell-based
How it was run: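 AML14.3D10-CCR3 cells (an eosinophil-differentiated AML line stably expressing CCR3) were held 24, 48 or 72 h with vehicle or test compound at 1 μM. Medium was replaced daily with fresh complete medium containing compound. Cells were then challenged with CCL11 (12 nM). Each time point was compared with the 24 h point; mean ± SEM, n=3 experiments in triplicate.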

Solubility observation = assay type: physicochemical; conditions: authors' own experience; unsuitable for iv injection
CCR3 [4] = biological target: T2, CCR3; conditions: SB328437; cited from earlier work
[5] = biological target: T1, CCR3 (human blood eosinophils); assay: Eotaxin-induced chemotaxis of blood eosinophils; assay type: cell-based; conditions: CCL11 12 nM, CCL24 20 nM, CCL26 100 nM
How it was run: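 Eosinophils were taken from the blood of mild allergic asthmatic subjects, separated over a Ficoll-Paque Plus gradient, then purified by negative selection with an eosinophil isolation kit. The test peptide was given at 0.001–10 μM, with 4 h chemotaxis toward CCL11 (12 nM), CCL24 (20 nM) or CCL26 (100 nM). IC50 and IC90 were derived from the dose-response inhibition curves.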

[6] = biological target: T3, CCR3 (AML14.3D10-CCR3 cells) (Homo sapiens, UniProt P51677); assay: Eotaxin-induced chemotaxis of AML14.3D10-CCR3 cells; assay type: cell-based; conditions: CCL11 12 nM, CCL24 20 nM, CCL26 100 nM
T3 sequence (P51677 1-355): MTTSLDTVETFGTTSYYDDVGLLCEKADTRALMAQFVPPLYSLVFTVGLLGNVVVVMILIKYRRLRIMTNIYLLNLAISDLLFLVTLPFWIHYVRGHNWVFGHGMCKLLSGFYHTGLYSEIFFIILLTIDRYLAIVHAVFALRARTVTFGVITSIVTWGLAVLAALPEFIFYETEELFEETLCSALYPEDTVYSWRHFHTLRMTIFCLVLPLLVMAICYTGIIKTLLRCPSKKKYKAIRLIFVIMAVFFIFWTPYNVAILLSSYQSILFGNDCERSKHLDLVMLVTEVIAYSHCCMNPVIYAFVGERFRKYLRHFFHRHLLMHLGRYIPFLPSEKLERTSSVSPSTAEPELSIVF
How it was run: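 Eosinophil-differentiated acute myeloid leukaemia line stably transfected to express CCR3. Cells exposed to the test peptide across 0.001–10 μM as a dose-response, then allowed to migrate for 4 h toward CCL11 (12 nM), CCL24 (20 nM) or CCL26 (100 nM). Read-out is inhibition of chemotaxis.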

CCR3 [7] = biological target: T2, CCR3; assay: 13C HSQC NMR binding to reductively methylated CCR3 positive membranes
How it was run: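 13C HSQC spectra recorded on membranes carrying 13C-reductively methylated CCR3 (lysine di-13CH3 label), compared with CCR3-null membranes. Spectra were taken with or without 1 μM CCL11, in the presence or absence of 2 μM test peptide. Binding was judged from spectral comparisons between conditions.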

Molecule: NC(=O)c1ccc(CNC(=O)NC[C@H]2CN(Cc3ccc(Cl)c(Cl)c3)CCO2)cc1 [GW766994]
AHR (sputum eosinophils / AHR): significant inhibition of AHR | sputum eosinophils (sputum eosinophils / AHR): trend towards inhibition of sputum eosinophils

Molecule: COC(=O)[C@H](Cc1ccc([N+](=O)[O-])cc1)NC(=O)c1cccc2ccccc12 [SB328437]
CCR3 surface levels, prolonged exposure ([1]; 1 μM, up to 72h): failed to promote CCR3 cell surface accumulation; also recorded: no significant effect on receptor levels | CCR3 internalization (discussion) (CCR3 [2]; effect more pronounced with longer treatment times): partially or completely block CCR3 internalization | OVA-induced accumulation of eosinophils in lungs (lung eosinophils): successfully suppress OVA-induced accumulation of eosinophils in the lungs | drop in chemotaxis inhibition level over 72h ([3]; AML14.3D10-CCR3, 1 μM, CCL11 12 nM, 72h): 13.7% | CCL11/CCR3-mediated chemotaxis inhibition relative to R321 and UCB35625 ([3]; equimolar concentrations, 1 μM): less effective inhibitor of CCL11/CCR3-mediated chemotaxis | solubility (Solubility observation): solubility issues | activity at CCR3 in eosinophils (CCR3 [4]): specific inhibitor of CCR3 in eosinophils

Molecule: CCL11: high affinity agonist chemokine of CCR3
induction of chemotaxis, blood eosinophils [5]: undergo CCR3-mediated chemotaxis | induction of chemotaxis, AML14.3D10-CCR3 [6]: undergo CCR3-mediated chemotaxis | CCR3 surface expression, 24h, CCL11 alone ([1]; CCL11 12 nM alone, 24h, % of vehicle): ~ 68% | CCR3 surface expression, 72h, CCL11 alone ([1]; CCL11 12 nM alone, 72h, % of vehicle): ~ 18% | CCR3 internalized from cell surface (CCR3 [2]; AML14.3D10-CCR3, CCL11 30 min, flow cytometry): More than 50% | interference of CCL11 and R321 with each other's binding (CCR3 [7]; 1 μM CCL11 and 2 μM R321): neither CCL11 nor R321 interfere with each other’s binding to the receptor | effect on CCR3 HSQC signals (CCR3 [7]; 1 μM CCL11 or 2 μM R321): specifically reduced the intensity of CCR3 signals

Other lines, results leading:

induction of chemotaxis, blood eosinophils [5]: undergo CCR3-mediated chemotaxis | induction of chemotaxis, AML14.3D10-CCR3 [6]: undergo CCR3-mediated chemotaxis
Molecule: CCL26: high affinity agonist chemokine of CCR3

induction of chemotaxis, blood eosinophils [5]: undergo CCR3-mediated chemotaxis | induction of chemotaxis, AML14.3D10-CCR3 [6]: undergo CCR3-mediated chemotaxis
B1: CCL24: high affinity agonist chemokine of CCR3 (protein, UniProt O00175 27-119, looked up)
C-C motif chemokine 24: VVIPSPCCMFFVSKRIPENRVVSYQLSSRSTCLKAGVIFTTKKGQQFCGDPKQEWVQRYMKNLDAKQKKASPRARAVAVKGPVQRYPGNQTTC
